Experimental data taken from ChEMBL document CHEMBL3407388, “Synthesis, anticancer activity and molecular docking studies on a series of heterocyclic trans-cyanocombretastatin analogues as antitubulin agents” (2015).

Tests used:
Assay type in all cases: functional
HL-60(TB) = assay: Cytotoxicity against human HL-60(TB) cells assessed as growth inhibition after 48 hrs by SRB assay; conditions: HL-60, 48 h
Method in brief: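 NCI 60-cell panel, leukemia subpanel. Five-dose screen at 10-fold dilutions from 10−4 to 10−8 M with 48 h drug exposure. GI50 is the molar concentration giving 50% reduction in net cell growth compared with cell numbers on day 0.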

K562 = assay: Cytotoxicity against human K562 cells assessed as growth inhibition after 48 hrs by SRB assay; conditions: K562, 48 h
Method in brief: (§1)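 NCI 60-cell panel; compounds passing a single-dose screen (10−5 M, 48 h) were tested at five 10-fold dilutions (10−4 to 10−8 M) with 48 h drug exposure. GI50 is the molar concentration giving 50% reduction in net cell growth relative to cell numbers on day 0.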

MOLT-4 = assay: Cytotoxicity against human MOLT4 cells assessed as growth inhibition after 48 hrs by SRB assay; conditions: MOLT-4, 48 h; method in brief: as §1
RPMI-8226 = assay: Cytotoxicity against human RPMI8226 cells assessed as growth inhibition after 48 hrs by SRB assay; conditions: RPMI-8226, 48 h; method in brief: as §1
NCI-H226 = assay: Cytotoxicity against human NCI-H226 cells assessed as growth inhibition after 48 hrs by SRB assay; conditions: NCI-H226, 48 h; method in brief: as §1
NCI-H23 = assay: Cytotoxicity against human NCI-H23 cells assessed as growth inhibition after 48 hrs by SRB assay; conditions: NCI-H23, 48 h; method in brief: as §1
NCI-H460 = assay: Cytotoxicity against human NCI-H460 cells assessed as growth inhibition after 48 hrs by SRB assay; conditions: NCI-H460, 48 h; method in brief: as §1
COLO 205 = assay: Cytotoxicity against human COLO205 cells assessed as growth inhibition after 48 hrs by SRB assay; conditions: COLO 205, 48 h; method in brief: as §1
HCC 2998 = assay: Cytotoxicity against human HCC2998 cells assessed as growth inhibition after 48 hrs by SRB assay; conditions: HCC 2998, 48 h; method in brief: as §1
[1] = Cytotoxicity against human HCT116 cells assessed as growth inhibition after 48 hrs by SRB assay; conditions: HCT-116, 48 h; method in brief: as §1
[2] = Cytotoxicity against human HCT15 cells assessed as growth inhibition after 48 hrs by SRB assay; conditions: HCT-15, 48 h; method in brief: as §1
HT-29 = assay: Cytotoxicity against human HT-29 cells assessed as growth inhibition after 48 hrs by SRB assay; conditions: HT-29, 48 h; method in brief: as §1
KM12 = assay: Cytotoxicity against human KM12 cells assessed as growth inhibition after 48 hrs by SRB assay; conditions: KM12, 48 h; method in brief: as §1
SW-620 = assay: Cytotoxicity against human SW620 cells assessed as growth inhibition after 48 hrs by SRB assay; conditions: SW-620, 48 h
SF-268 = assay: Cytotoxicity against human SF268 cells assessed as growth inhibition after 48 hrs by SRB assay; conditions: SF-268, 48 h; method in brief: as §1
SF-295 = assay: Cytotoxicity against human SF295 cells assessed as growth inhibition after 48 hrs by SRB assay; conditions: SF-295, 48 h; method in brief: as §1
SF-539 = assay: Cytotoxicity against human SF539 cells assessed as growth inhibition after 48 hrs by SRB assay; conditions: SF-539, 48 h; method in brief: as §1
SNB-19 = assay: Cytotoxicity against human SNB19 cells assessed as growth inhibition after 48 hrs by SRB assay; conditions: SNB-19, 48 h; method in brief: as §1
U-251 = assay: Cytotoxicity against human U251 cells assessed as growth inhibition after 48 hrs by SRB assay; conditions: U-251, 48 h
LOX IMVI = assay: Cytotoxicity against human LOXIMVI cells assessed as growth inhibition after 48 hrs by SRB assay; method in brief: as §1
M14 = assay: Cytotoxicity against human M14 cells assessed as growth inhibition after 48 hrs by SRB assay; conditions: M14, 48 h; method in brief: as §1
MDA-MB-435 = assay: Cytotoxicity against human MDA-MB-435 cells assessed as growth inhibition after 48 hrs by SRB assay; conditions: MDA-MB-435, 48 h; method in brief: as §1
SK-MEL-5 = assay: Cytotoxicity against human SK-MEL-5 cells assessed as growth inhibition after 48 hrs by SRB assay; conditions: SK-MEL-5, 48 h; method in brief: as §1
[3] = Cytotoxicity against human UACC62 cells assessed as growth inhibition after 48 hrs by SRB assay; conditions: UACC-62, 48 h
IGROV-1 = assay: Cytotoxicity against human IGROV1 cells assessed as growth inhibition after 48 hrs by SRB assay; conditions: IGROV-1, 48 h; method in brief: as §1
[4] = Cytotoxicity against human OVCAR4 cells assessed as growth inhibition after 48 hrs by SRB assay; conditions: OVCAR-4, 48 h; method in brief: as §1
[5] = Cytotoxicity against human OVCAR5 cells assessed as growth inhibition after 48 hrs by SRB assay; conditions: OVCAR-5, 48 h; method in brief: as §1
[6] = Cytotoxicity against human OVCAR8 cells assessed as growth inhibition after 48 hrs by SRB assay; conditions: OVCAR-8, 48 h; method in brief: as §1
[7] = Cytotoxicity against human NCI-ADR-RES cells assessed as growth inhibition after 48 hrs by SRB assay; method in brief: as §1
SK-OV-3 = assay: Cytotoxicity against human SKOV3 cells assessed as growth inhibition after 48 hrs by SRB assay; conditions: SK-OV-3, 48 h; method in brief: as §1
786-0 = assay: Cytotoxicity against human 786-0 cells assessed as growth inhibition after 48 hrs by SRB assay; conditions: 786-0, 48 h; method in brief: as §1
A498 = assay: Cytotoxicity against human A498 cells assessed as growth inhibition after 48 hrs by SRB assay; conditions: A498, 48 h; method in brief: as §1
CAKI-1 = assay: Cytotoxicity against human Caki1 cells assessed as growth inhibition after 48 hrs by SRB assay; conditions: CAKI-1, 48 h; method in brief: as §1
RXF 393 = assay: Cytotoxicity against human RXF393 cells assessed as growth inhibition after 48 hrs by SRB assay; conditions: RXF 393, 48 h; method in brief: as §1
SN12C = assay: Cytotoxicity against human SN12C cells assessed as growth inhibition after 48 hrs by SRB assay; method in brief: as §1
TK-10 = assay: Cytotoxicity against human TK10 cells assessed as growth inhibition after 48 hrs by SRB assay; conditions: TK-10, 48 h
[8] = Cytotoxicity against human UO31 cells assessed as growth inhibition after 48 hrs by SRB assay; conditions: UO-31, 48 h
[9] = Cytotoxicity against human PC3 cells assessed as growth inhibition after 48 hrs by SRB assay; conditions: PC-3, 48 h; method in brief: as §1
DU-145 = assay: Cytotoxicity against human DU145 cells assessed as growth inhibition after 48 hrs by SRB assay; conditions: DU-145, 48 h; method in brief: as §1
MCF7 = assay: Cytotoxicity against human MCF7 cells assessed as growth inhibition after 48 hrs by SRB assay; conditions: MCF7, 48 h; method in brief: as §1
MDA-MB-231 = assay: Cytotoxicity against human MDA-MB-231 cells assessed as growth inhibition after 48 hrs by SRB assay; conditions: MDA-MB-231, 48 h; method in brief: as §1
[10] = Cytotoxicity against human Hs578T cells assessed as growth inhibition after 48 hrs by SRB assay; conditions: Hs-578T; method in brief: as §1
BT-549 = assay: Cytotoxicity against human BT549 cells assessed as growth inhibition after 48 hrs by SRB assay; conditions: BT-549, 48 h; method in brief: as §1

## COc1cc(/C(C#N)=C/c2cc3ccccc3[nH]2)cc(OC)c1OC
HL-60(TB)
  GI50: < 10 nM
K562
  GI50: < 10 nM
MOLT-4
  GI50: 23 nM
RPMI-8226
  GI50: < 10 nM
NCI-H226
  GI50: < 10 nM
NCI-H23
  GI50: < 10 nM
NCI-H460
  GI50: < 10 nM
COLO 205
  GI50: 16 nM
HCC 2998
  GI50: 18 nM
[1]
  GI50: < 10 nM
[2]
  GI50: < 10 nM
HT-29
  GI50: < 10 nM
KM12
  GI50: < 10 nM
SW-620
  GI50: < 10 nM
SF-268
  GI50: 15 nM
SF-295
  GI50: < 10 nM
SF-539
  GI50: < 10 nM
SNB-19
  GI50: < 10 nM
U-251
  GI50: < 10 nM
LOX IMVI
  GI50: < 10 nM
M14
  GI50: < 10 nM
MDA-MB-435
  GI50: < 10 nM
SK-MEL-5
  GI50: < 10 nM
[3]
  GI50: < 10 nM
IGROV-1
  GI50: < 10 nM
[4]
  GI50: 15.2 µM
[5]
  GI50: 80 nM
[6]
  GI50: < 10 nM
[7]
  GI50: < 10 nM
SK-OV-3
  GI50: < 10 nM
786-0
  GI50: < 10 nM
A498
  GI50: < 10 nM
CAKI-1
  GI50: < 10 nM
RXF 393
  GI50: < 10 nM
SN12C
  GI50: < 10 nM
TK-10
  GI50: < 10 nM
[8]
  GI50: < 10 nM
[9]
  GI50: < 10 nM
DU-145
  GI50: < 10 nM
MCF7
  GI50: 16 nM
MDA-MB-231
  GI50: 14 nM
[10]
  GI50: < 10 nM
BT-549
  GI50: < 10 nM

## COc1ccc(/C(C#N)=C/c2cc3ccccc3[nH]2)cc1OC
HL-60(TB)
  GI50: 34 nM
K562
  GI50: 39 nM
MOLT-4
  GI50: 84 nM
RPMI-8226
  GI50: 151 nM
NCI-H226
  GI50: 399 nM
NCI-H23
  GI50: 236 nM
NCI-H460
  GI50: 53 nM
COLO 205
  GI50: 232 nM
HCC 2998
  GI50: 366 nM
[1]
  GI50: 44 nM
[2]
  GI50: 48 nM
HT-29
  GI50: 48 nM
KM12
  GI50: 76 nM
SW-620
  GI50: 42 nM
SF-268
  GI50: 1480 nM
SF-295
  GI50: 36 nM
SF-539
  GI50: 47 nM
SNB-19
  GI50: 189 nM
U-251
  GI50: 75 nM
LOX IMVI
  GI50: 64 nM
M14
  GI50: 39 nM
MDA-MB-435
  GI50: 21 nM
SK-MEL-5
  GI50: 142 nM
[3]
  GI50: 38 nM
IGROV-1
  GI50: 482 nM
[4]
  GI50: 0.735 µM
[5]
  GI50: 471 nM
[6]
  GI50: 326 nM
[7]
  GI50: 40 nM
SK-OV-3
  GI50: 394 nM
786-0
  GI50: 602 nM
A498
  GI50: 40 nM
CAKI-1
  GI50: 103 nM
RXF 393
  GI50: 151 nM
SN12C
  GI50: 779 nM
TK-10
  GI50: 5560 nM
[8]
  GI50: 71 nM
[9]
  GI50: 62 nM
DU-145
  GI50: 206 nM
MCF7
  GI50: 289 nM
MDA-MB-231
  GI50: 291 nM
[10]
  GI50: 133 nM
BT-549
  GI50: 97.8 nM

## COc1cc(/C(C#N)=C/c2nc3ccccc3s2)cc(OC)c1OC
HL-60(TB)
  GI50: 66 nM
K562
  GI50: 51 nM
MOLT-4
  GI50: 9200 nM
RPMI-8226
  GI50: 237 nM
NCI-H226
  GI50: 844 nM
NCI-H23
  GI50: 3250 nM
NCI-H460
  GI50: 336 nM
COLO 205
  GI50: 36 nM
HCC 2998
  GI50: 297 nM
[1]
  GI50: 52 nM
[2]
  GI50: 45 nM
HT-29
  GI50: 37 nM
KM12
  GI50: 278 nM
SW-620
  GI50: 38 nM
SF-268
  GI50: 1030 nM
SF-295
  GI50: 508 nM
SF-539
  GI50: 97 nM
SNB-19
  GI50: 2490 nM
U-251
  GI50: 1650 nM
LOX IMVI
  GI50: 73 nM
M14
  GI50: 193 nM
MDA-MB-435
  GI50: 21 nM
SK-MEL-5
  GI50: 100 nM
[3]
  GI50: 52 nM
IGROV-1
  GI50: 1270 nM
[4]
  GI50: 3.86 µM
[5]
  GI50: 347 nM
[6]
  GI50: 438 nM
[7]
  GI50: 59 nM
SK-OV-3
  GI50: 626 nM
786-0
  GI50: 1060 nM
A498
  GI50: 198 nM
CAKI-1
  GI50: 47 nM
RXF 393
  GI50: 148 nM
SN12C
  GI50: 515 nM
TK-10
  GI50: 63 nM
[8]
  GI50: 83 nM
[9]
  GI50: 341 nM
DU-145
  GI50: 333 nM
MCF7
  GI50: 34 nM
MDA-MB-231
  GI50: 992 nM
[10]
  GI50: 1290 nM
BT-549
  GI50: 12200 nM
